Data taken from ChEMBL document CHEMBL3112513, “Synthesis, docking and pharmacological evaluation of novel indole based potential atypical antipsychotics” (2014).
Activity calls are given as the source filed them. No cut-off for these calls is given here.

What was measured:
Mus musculus [1] = experiment: Antipsychotic activity in albino lyka mouse assessed as reversal of apomorphine-induced stereotypy at 2.5 to 7.5 mg/kg, ip administered 10 mins prior to apomorphine challenge measured 10 to 30 mins post challenge; format: functional, organism-based
Summary of the method: (§1)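 Mice (same animals as the climbing test) dosed ip with test agent, saline vehicle or clozapine; apomorphine 2.5 mg/kg given 10 min later. Each mouse was placed in an inverted 500 ml beaker for 60 s at 10, 15, 20, 25 and 30 min post-apomorphine. Scored 1 (rearing, sniffing, grooming) or 2 (licking, biting). Three doses per compound, chosen by initial titration.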

Mus musculus [2] = experiment: Antipsychotic activity in ip dosed albino lyka mouse assessed as reversal of apomorphine-induced mesh climbing response administered 10 mins prior to apomorphine challenge measured 10 to 30 mins post challenge; format: functional
Summary of the method: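 Test agent, saline or clozapine given ip; apomorphine 2.5 mg/kg ip 10 min later. Mice were placed in a mesh cage for 60 s at 10, 15, 20, 25 and 30 min post-apomorphine, with a naive baseline recorded first. Climbing scored 1 (one to three paws on mesh) or 2 (all four paws). Mean score per group.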

Mus musculus [3] = experiment: Antipsychotic activity in albino lyka mouse assessed as reversal of apomorphine-induced stereotypy at 2 to 7.5 mg/kg, ip administered 10 mins prior to apomorphine challenge measured 10 to 30 mins post challenge; format: functional, organism-based; summary of the method: as §1
Mus musculus [4] = experiment: Antipsychotic activity in albino lyka mouse assessed as reversal of apomorphine-induced stereotypy at 5 to 10 mg/kg, ip administered 10 mins prior to apomorphine challenge measured 10 to 30 mins post challenge; format: functional, organism-based; summary of the method: as §1
Mus musculus [5] = experiment: Antipsychotic activity in albino lyka mouse assessed as reversal of apomorphine-induced stereotypy at 2.5 to 5 mg/kg, ip administered 10 mins prior to apomorphine challenge measured 10 to 30 mins post challenge; format: functional, organism-based
Summary of the method: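 Mice given test compound, vehicle or clozapine i.p., then apomorphine 2.5 mg/kg i.p. 10 min later. Each mouse placed in an inverted 500 ml beaker for 60 s at 10, 15, 20, 25 and 30 min after apomorphine. Scored 1 (rearing, sniffing, grooming) or 2 (licking, biting), reported as mean score. Same mice as mesh-climbing test. Three dose levels, chosen by initial titration.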

Compound | Activity (Mus musculus [1]) | ED50 (Mus musculus [2]) | Activity (Mus musculus [3]) | Activity (Mus musculus [4]) | Activity (Mus musculus [5])
COc1ccccc1NCCCOc1ccc(-c2cc3ccccc3[nH]2)cc1 | Active | 1.7 mg/kg |  |  | 
Clc1ccccc1NCCCOc1ccc(-c2cc3ccccc3[nH]2)cc1 |  | 1.6 mg/kg | inactive |  | 
COc1ccc(NCCCOc2ccc(-c3cc4ccccc4[nH]3)cc2)cc1 | Active | 1.9 mg/kg |  |  | 
Clc1ccc(NCCCOc2ccccc2-c2cc3ccccc3[nH]2)cc1 |  | 7.23 mg/kg |  | inactive | 
CN1CCN(C2=Nc3cc(Cl)ccc3Nc3ccccc32)CC1 [CLOZAPINE] |  | 3.07 mg/kg |  |  | inactive
Clc1ccccc1NCCCOc1ccccc1-c1cc2ccccc2[nH]1 |  | 6.23 mg/kg |  | inactive | 
Clc1ccc(NCCCOc2ccc(-c3cc4ccccc4[nH]3)cc2)cc1 |  | 1.8 mg/kg | inactive |  | 
